Source: ChEMBL document CHEMBL1149258, “Synthesis and structure-activity relationships of novel histamine H1 antagonists: indolylpiperidinyl benzoic acid derivatives” (J Med Chem, 2004)
Activity calls are given as the source filed them. Unless noted, no cut-off for these calls is given here.

System: Cavia porcellus
Assay: Effect on QT interval prolongation in Dunkin-Hartley guinea pigs at 30 mg/kg, iv
Assay type: functional, organism-based
Parameters: dose 30 mg/kg
Details: not given
Method in brief: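 Male guinea pigs (500-600 g), urethane 1.5 g/kg anaesthesia, ventilated (10 mL/kg, 60 cycles/min). Stabilised at least 30 min, then 3-min jugular iv perfusion at 3, 10 and 30 mg/kg. Surface ECG recorded at end of perfusion and at 15, 30, 45 and 60 min. QTc by Bazett; change in ms from baseline. Vehicle-only controls.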

Structure (SMILES) | Activity
COCCn1cc(C2CCN(Cc3ccc(OC)c(C(=O)O)c3)CC2)c2ccccc21 | inactive
COCCn1cc(C2CCN(CCOc3ccccc3C(=O)O)CC2)c2ccc(F)cc21 | inactive

System: not listed separately
Assay: Volume of distribution at steady state in Wistar rat at 1 mg/kg, iv after 8 hrs
Assay type: ADME, organism-based
Parameters: dose 1 mg/kg, route intravenous
Details: in vivo, read-out: Vss
Method in brief: (§1)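 Male Wistar rats, fasted overnight, dosed iv at 1 mg/kg. Blood sampled from 0.1 to 24 h; plasma stored at -20 °C. Levels measured by isocratic HPLC-UV (225 nm) after on-line solid-phase extraction, or by HPLC-MS (ESI+) for one analyte. Parameters from noncompartmental analysis.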

Structure (SMILES) | Vd [L/kg]
CCCCn1cc(C2CCN(CCOc3ccccc3C(=O)O)CC2)c2ccccc21 | 0.4
CCOCCn1cc(C2CCN(CCOc3ccccc3C(=O)O)CC2)c2ccccc21 | 0.7
CCOCCn1cc(C2CCN(CCOc3ccccc3C(=O)O)CC2)c2cc(OC)ccc21 | 0.5
COCCn1cc(C2CCN(Cc3ccc(OC)c(C(=O)O)c3)CC2)c2ccccc21 | 0.6
COc1ccc(CN2CCC(c3cn(Cc4cccs4)c4cc(F)ccc34)CC2)cc1C(=O)O | 1.1
O=C(O)c1ccccc1OCCN1CCC(c2cn(CCC3OCCO3)c3ccccc23)CC1 | 0.5
COCCn1cc(C2CCN(CCOc3ccccc3C(=O)O)CC2)c2ccc(F)cc21 | 0.3

System: Rattus norvegicus
Assay: Inhibition of increase in histamine-induced cutaneous vascular permeability in orally dosed Wistar rat model after 8 hrs
Assay type: functional
Details: po
Method in brief: (§2)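 Male Wistar rats (150-175 g), fasted, dosed orally in 0.5% methylcellulose/0.1% Tween 80 (10 mL/kg), n=5. At 1 or 8 h after dosing, four intradermal injections of 5 µg histamine were given, plus iv 0.5% Evans Blue. Papule area (ellipse) measured 1 h later. ED50 in mg/kg po.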

Structure (SMILES) | ED50
CCCCn1cc(C2CCN(CCOc3ccccc3C(=O)O)CC2)c2ccccc21 | 0.8 mg/kg (antagonist)
CCOCCn1cc(C2CCN(CCOc3ccccc3C(=O)O)CC2)c2ccccc21 | 0.22 mg/kg (antagonist)
CCOCCn1cc(C2CCN(CCOc3ccccc3C(=O)O)CC2)c2cc(OC)ccc21 | 0.08 mg/kg (antagonist)
COCCn1cc(C2CCN(Cc3ccc(OC)c(C(=O)O)c3)CC2)c2ccccc21 | 0.14 mg/kg (antagonist)
COc1ccc(CN2CCC(c3cn(Cc4cccs4)c4cc(F)ccc34)CC2)cc1C(=O)O | 0.66 mg/kg (antagonist)
O=C(O)c1ccccc1OCCN1CCC(c2cn(CCC3OCCO3)c3ccccc23)CC1 | 0.9 mg/kg (antagonist)
COCCn1cc(C2CCN(CCOc3ccccc3C(=O)O)CC2)c2ccc(F)cc21 | 0.13 mg/kg (antagonist)

System: Rattus norvegicus
Assay: Inhibition of increase in histamine-induced cutaneous vascular permeability in orally dosed Wistar rat model after 4 hrs
Assay type: functional
Details: po
Method in brief: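 Fasted male rats (150-175 g; n=5 per condition) dosed orally in 0.5% methylcellulose/0.1% Tween 80. At 4 h, under light ether, received four intradermal injections of 5 µg histamine, then 0.5% Evans Blue iv. Killed 1 h later. Papule area from maximum and minimum diameters (ellipse); inhibition of papule area; ED50 (mg/kg, po).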

Structure (SMILES) | ED50 [mg/kg]
CCCCn1cc(C2CCN(CCOc3ccccc3C(=O)O)CC2)c2ccccc21 | 0.74
CCOCCn1cc(C2CCN(CCOc3ccccc3C(=O)O)CC2)c2ccccc21 | 0.1
CCOCCn1cc(C2CCN(CCOc3ccccc3C(=O)O)CC2)c2cc(OC)ccc21 | 0.035
COCCn1cc(C2CCN(Cc3ccc(OC)c(C(=O)O)c3)CC2)c2ccccc21 | 0.05
COc1ccc(CN2CCC(c3cn(Cc4cccs4)c4cc(F)ccc34)CC2)cc1C(=O)O | 0.2
O=C(O)c1ccccc1OCCN1CCC(c2cn(CCC3OCCO3)c3ccccc23)CC1 | 0.46
COCCn1cc(C2CCN(CCOc3ccccc3C(=O)O)CC2)c2ccc(F)cc21 | 0.29

System: not listed separately
Assay: Clearance in Wistar rat at 1 mg/kg, iv after 8 hrs
Assay type: ADME, organism-based
Parameters: dose 1 mg/kg, route intravenous
Details: in vivo
Method in brief: as §1

Structure (SMILES) | clearance [mL/min/kg]
CCCCn1cc(C2CCN(CCOc3ccccc3C(=O)O)CC2)c2ccccc21 | 6.67
CCOCCn1cc(C2CCN(CCOc3ccccc3C(=O)O)CC2)c2ccccc21 | 10
CCOCCn1cc(C2CCN(CCOc3ccccc3C(=O)O)CC2)c2cc(OC)ccc21 | 13.3
COCCn1cc(C2CCN(Cc3ccc(OC)c(C(=O)O)c3)CC2)c2ccccc21 | 3.33
COc1ccc(CN2CCC(c3cn(Cc4cccs4)c4cc(F)ccc34)CC2)cc1C(=O)O | 5
O=C(O)c1ccccc1OCCN1CCC(c2cn(CCC3OCCO3)c3ccccc23)CC1 | 5
COCCn1cc(C2CCN(CCOc3ccccc3C(=O)O)CC2)c2ccc(F)cc21 | 1.67

System: Rattus norvegicus
Assay: Inhibition of increase in histamine-induced cutaneous vascular permeability in orally dosed Wistar rat model after 1 hrs
Assay type: functional
Details: po
Method in brief: as §2

Structure (SMILES) | ED50 [mg/kg]
CCOCCn1cc(C2CCN(CCOc3ccccc3C(=O)O)CC2)c2ccccc21 | 0.02
COCCn1cc(C2CCN(Cc3ccc(OC)c(C(=O)O)c3)CC2)c2ccccc21 | 0.03
COCCn1cc(C2CCN(CCOc3ccccc3C(=O)O)CC2)c2ccc(F)cc21 | 0.16

Biological target: Histamine H1 receptor (Cavia porcellus, UniProt P31389)
Assay: Displacement of [3H]mepyramine from histamine H1 receptor in guinea pig cerebellum membranes
Assay type: cell membranes, Membrane
Details: not given
Method in brief: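 Guinea pig cerebellum membranes (160 µg/mL) incubated with 0.7 nM [3H]-mepyramine at 30 °C for 30 min, 0.5 mL final volume, ended by filtration. Nonspecific binding with 10 µM promethazine. At least six concentrations in duplicate; IC50 by nonlinear regression. Compound stocks 10^-2 M in DMSO, diluted in 50% DMSO.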

Chain of Histamine H1 receptor (P31389 whole entry): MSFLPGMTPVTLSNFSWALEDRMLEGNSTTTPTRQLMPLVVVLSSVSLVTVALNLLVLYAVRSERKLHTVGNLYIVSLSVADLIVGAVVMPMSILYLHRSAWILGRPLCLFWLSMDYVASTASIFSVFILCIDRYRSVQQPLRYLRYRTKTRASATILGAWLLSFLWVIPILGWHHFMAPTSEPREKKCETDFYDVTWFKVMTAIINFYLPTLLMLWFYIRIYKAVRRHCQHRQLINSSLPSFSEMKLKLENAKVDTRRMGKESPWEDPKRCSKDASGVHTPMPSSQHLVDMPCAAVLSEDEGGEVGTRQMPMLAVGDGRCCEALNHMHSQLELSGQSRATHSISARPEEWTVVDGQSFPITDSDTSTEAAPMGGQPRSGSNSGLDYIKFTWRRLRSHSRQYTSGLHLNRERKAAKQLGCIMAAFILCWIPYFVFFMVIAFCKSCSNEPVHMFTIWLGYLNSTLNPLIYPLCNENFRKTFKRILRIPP

Structure (SMILES) | IC50
CCOCCn1cc(C2CCN(CCOc3ccccc3C(=O)O)CC2)c2cc(OC)ccc21 | 0.155 µM (antagonist)
COCCn1cc(C2CCN(CCOc3ccccc3C(=O)O)CC2)c2ccc(F)cc21 | 0.14 µM (antagonist)

Biological target: Histamine H1 receptor (Mus musculus) (UniProt P70174)
Assay: Ex vivo displacement of [3H]mepyramine from brain histamine H1 receptor in orally dosed Swiss Albino mouse
Assay type: functional, organism-based
Details: not given
Method in brief: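 Overnight-fasted male mice (20-25 g) dosed orally at several doses (0.5% methylcellulose/0.1% Tween 80, 10 mL/kg), killed 90 min later. Whole brain homogenised in ice-cold 0.05 M Na+/K+ phosphate pH 7.4; aliquots incubated in triplicate with 2 nM final [3H]-mepyramine, 40 min at 30 °C, then filtered. Nonspecific binding from 30 mg/kg po D-chlorpheniramine; total binding from vehicle. Three animals per dose; ED50 reported.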

Chain of Histamine H1 receptor (Mus musculus) (P70174 whole entry): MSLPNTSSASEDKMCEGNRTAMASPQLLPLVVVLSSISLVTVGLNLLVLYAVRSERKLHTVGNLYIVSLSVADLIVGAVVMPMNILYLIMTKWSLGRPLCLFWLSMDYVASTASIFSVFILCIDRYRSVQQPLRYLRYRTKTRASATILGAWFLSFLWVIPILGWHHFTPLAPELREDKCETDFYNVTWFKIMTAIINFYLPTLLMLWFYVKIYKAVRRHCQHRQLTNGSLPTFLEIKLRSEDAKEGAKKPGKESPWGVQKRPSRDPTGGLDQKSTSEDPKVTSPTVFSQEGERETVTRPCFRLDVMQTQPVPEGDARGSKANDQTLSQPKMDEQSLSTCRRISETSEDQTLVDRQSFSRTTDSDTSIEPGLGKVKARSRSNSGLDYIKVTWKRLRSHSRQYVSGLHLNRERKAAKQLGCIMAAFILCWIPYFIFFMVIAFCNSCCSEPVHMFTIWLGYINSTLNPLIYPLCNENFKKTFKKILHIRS

Structure (SMILES) | ED50 [mg/kg]
CCCCn1cc(C2CCN(CCOc3ccccc3C(=O)O)CC2)c2ccccc21 | 100
CCOCCn1cc(C2CCN(CCOc3ccccc3C(=O)O)CC2)c2ccccc21 | 8
CCOCCn1cc(C2CCN(CCOc3ccccc3C(=O)O)CC2)c2cc(OC)ccc21 | > 100
COCCn1cc(C2CCN(Cc3ccc(OC)c(C(=O)O)c3)CC2)c2ccccc21 | 9.5
COc1ccc(CN2CCC(c3cn(Cc4cccs4)c4cc(F)ccc34)CC2)cc1C(=O)O | 29
O=C(O)c1ccccc1OCCN1CCC(c2cn(CCC3OCCO3)c3ccccc23)CC1 | > 100
COCCn1cc(C2CCN(CCOc3ccccc3C(=O)O)CC2)c2ccc(F)cc21 | 40

Biological target: CYP3A4 (Homo sapiens, UniProt P08684)
Assay: Inhibition of CYP3A4 in human microsomes at 25 uM
Assay type: ADME, Microsome
Details: not given

Chain of CYP3A4 (P08684 whole entry): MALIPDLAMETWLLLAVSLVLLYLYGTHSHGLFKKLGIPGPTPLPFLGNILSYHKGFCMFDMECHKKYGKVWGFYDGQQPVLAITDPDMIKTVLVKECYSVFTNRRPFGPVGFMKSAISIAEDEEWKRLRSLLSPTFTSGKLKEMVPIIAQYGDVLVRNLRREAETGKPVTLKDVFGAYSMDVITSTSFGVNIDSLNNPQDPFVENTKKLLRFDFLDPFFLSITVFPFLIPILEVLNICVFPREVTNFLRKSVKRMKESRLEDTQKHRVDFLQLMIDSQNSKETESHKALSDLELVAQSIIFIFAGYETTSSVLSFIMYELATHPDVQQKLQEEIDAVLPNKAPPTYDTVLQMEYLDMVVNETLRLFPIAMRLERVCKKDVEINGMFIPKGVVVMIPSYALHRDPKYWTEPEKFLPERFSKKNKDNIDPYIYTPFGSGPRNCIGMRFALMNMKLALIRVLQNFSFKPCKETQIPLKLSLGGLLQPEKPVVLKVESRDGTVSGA

Structure (SMILES) | inhibition at 25 µM [%]
CCOCCn1cc(C2CCN(CCOc3ccccc3C(=O)O)CC2)c2ccccc21 | 0
COCCn1cc(C2CCN(Cc3ccc(OC)c(C(=O)O)c3)CC2)c2ccccc21 | -9
COCCn1cc(C2CCN(CCOc3ccccc3C(=O)O)CC2)c2ccc(F)cc21 | 15

Biological target: T1, Adrenergic receptor alpha-1 (Rattus norvegicus, UniProt P15823+P23944+P43140)
T1 sequence (P15823 whole entry): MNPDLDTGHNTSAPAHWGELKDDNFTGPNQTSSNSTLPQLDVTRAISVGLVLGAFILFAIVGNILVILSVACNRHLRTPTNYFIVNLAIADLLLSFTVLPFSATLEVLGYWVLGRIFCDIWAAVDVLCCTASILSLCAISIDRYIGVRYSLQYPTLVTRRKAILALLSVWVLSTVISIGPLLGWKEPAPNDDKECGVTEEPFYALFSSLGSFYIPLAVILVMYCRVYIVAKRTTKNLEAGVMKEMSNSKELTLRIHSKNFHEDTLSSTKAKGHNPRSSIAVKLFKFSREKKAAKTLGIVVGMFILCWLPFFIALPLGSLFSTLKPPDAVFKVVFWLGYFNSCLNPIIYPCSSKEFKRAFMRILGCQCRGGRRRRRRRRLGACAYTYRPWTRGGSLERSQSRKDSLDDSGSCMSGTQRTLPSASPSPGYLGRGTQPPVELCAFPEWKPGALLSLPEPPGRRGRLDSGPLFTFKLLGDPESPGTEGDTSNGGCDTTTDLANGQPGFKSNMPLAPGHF
T1 sequence (P23944 whole entry): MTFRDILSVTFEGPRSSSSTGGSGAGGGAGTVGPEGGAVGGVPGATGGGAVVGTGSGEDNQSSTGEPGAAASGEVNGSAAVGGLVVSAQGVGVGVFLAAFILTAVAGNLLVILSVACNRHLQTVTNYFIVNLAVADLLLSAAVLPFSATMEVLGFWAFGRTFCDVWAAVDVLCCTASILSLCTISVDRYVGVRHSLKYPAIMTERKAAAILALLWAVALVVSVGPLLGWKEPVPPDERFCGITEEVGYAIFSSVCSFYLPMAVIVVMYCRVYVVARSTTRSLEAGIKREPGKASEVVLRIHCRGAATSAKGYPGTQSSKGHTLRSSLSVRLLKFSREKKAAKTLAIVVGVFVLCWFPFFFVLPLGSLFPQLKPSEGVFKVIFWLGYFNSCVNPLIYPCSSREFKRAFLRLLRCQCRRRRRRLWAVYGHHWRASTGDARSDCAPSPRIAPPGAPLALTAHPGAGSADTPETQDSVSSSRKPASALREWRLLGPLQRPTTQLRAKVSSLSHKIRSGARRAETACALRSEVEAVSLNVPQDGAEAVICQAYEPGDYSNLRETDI
T1 sequence (P43140 whole entry): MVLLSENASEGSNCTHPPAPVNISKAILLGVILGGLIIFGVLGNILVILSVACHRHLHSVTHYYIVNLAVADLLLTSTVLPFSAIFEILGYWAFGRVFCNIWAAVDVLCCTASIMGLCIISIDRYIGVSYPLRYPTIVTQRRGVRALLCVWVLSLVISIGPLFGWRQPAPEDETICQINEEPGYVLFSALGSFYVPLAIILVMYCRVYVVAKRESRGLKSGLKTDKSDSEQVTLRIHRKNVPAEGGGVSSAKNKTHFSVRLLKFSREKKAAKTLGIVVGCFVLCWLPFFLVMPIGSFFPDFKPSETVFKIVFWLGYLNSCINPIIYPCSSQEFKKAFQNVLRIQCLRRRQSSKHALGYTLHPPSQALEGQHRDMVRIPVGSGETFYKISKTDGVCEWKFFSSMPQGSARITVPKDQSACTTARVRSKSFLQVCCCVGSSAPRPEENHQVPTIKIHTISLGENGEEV
Assay: Displacement of [3H]prazosin from adrenergic alpha-1 receptor in rat brain membranes
Assay type: cell membranes
Details: not given
Method in brief: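 Rat brain membranes (340 µg protein/mL) with 0.25 nM [3H]-prazosin in 50 mM Tris-HCl pH 7.7, room temperature, 60 min, filtration. Nonspecific binding with 100 µM prazosin. Several concentrations run in duplicate; IC50 by nonlinear regression.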

Structure (SMILES) | IC50 [µM]
CCCCn1cc(C2CCN(CCOc3ccccc3C(=O)O)CC2)c2ccccc21 | > 10
CCOCCn1cc(C2CCN(CCOc3ccccc3C(=O)O)CC2)c2ccccc21 | 10
CCOCCn1cc(C2CCN(CCOc3ccccc3C(=O)O)CC2)c2cc(OC)ccc21 | > 10
COCCn1cc(C2CCN(Cc3ccc(OC)c(C(=O)O)c3)CC2)c2ccccc21 | > 10
COc1ccc(CN2CCC(c3cn(Cc4cccs4)c4cc(F)ccc34)CC2)cc1C(=O)O | > 10
O=C(O)c1ccccc1OCCN1CCC(c2cn(CCC3OCCO3)c3ccccc23)CC1 | 6.5
COCCn1cc(C2CCN(CCOc3ccccc3C(=O)O)CC2)c2ccc(F)cc21 | > 10

System: Cavia porcellus
Assay: Effect on QT interval prolongation in Dunkin-Hartley guinea pigs at 10 mg/kg, iv
Assay type: functional, organism-based
Parameters: dose 10 mg/kg
Details: not given

Structure (SMILES) | Activity
CCOCCn1cc(C2CCN(CCOc3ccccc3C(=O)O)CC2)c2ccccc21 | inactive

System: not listed separately
Assay: Half life in Wistar rat at 1 mg/kg, iv after 8 hrs
Assay type: ADME, organism-based
Parameters: dose 1 mg/kg, route intravenous
Details: in vivo
Method in brief: as §1

Structure (SMILES) | half-life [h]
CCCCn1cc(C2CCN(CCOc3ccccc3C(=O)O)CC2)c2ccccc21 | 1.6
CCOCCn1cc(C2CCN(CCOc3ccccc3C(=O)O)CC2)c2ccccc21 | 1.1
CCOCCn1cc(C2CCN(CCOc3ccccc3C(=O)O)CC2)c2cc(OC)ccc21 | 0.9
COCCn1cc(C2CCN(Cc3ccc(OC)c(C(=O)O)c3)CC2)c2ccccc21 | 3.9
COc1ccc(CN2CCC(c3cn(Cc4cccs4)c4cc(F)ccc34)CC2)cc1C(=O)O | 3.8
O=C(O)c1ccccc1OCCN1CCC(c2cn(CCC3OCCO3)c3ccccc23)CC1 | 2.9
COCCn1cc(C2CCN(CCOc3ccccc3C(=O)O)CC2)c2ccc(F)cc21 | 3.4
